Source: ChEMBL document CHEMBL5338819, “Tuning the Metabolic Stability of Visual Cycle Modulators through Modification of an RPE65 Recognition Motif” (J Med Chem, 2023)
The source made the active and inactive calls. The rule behind the calls is not given here.

Experiments:
[1] = Metabolic stability in mouse liver microsomes assessed as CYP450-mediated metabolism by measuring Vmax measured upto 60 mins in presence of NADPH by Michaelis-Menten based HPLC analysis; format: ADME, Microsome; settings: 1 h
[2] = target: T1, Retinoid isomerohydrolase (Mus musculus) (UniProt Q91ZQ5); assay: In vivo inhibition of RPE65 in BALB/cJ mouse eye by measuring 11-cis-retinal level per eye at 10 mg/kg,ip administrated and measured after 4 hrs of dark adaptation by HPLC analysis; format: functional, organism-based
T1 sequence (whole entry): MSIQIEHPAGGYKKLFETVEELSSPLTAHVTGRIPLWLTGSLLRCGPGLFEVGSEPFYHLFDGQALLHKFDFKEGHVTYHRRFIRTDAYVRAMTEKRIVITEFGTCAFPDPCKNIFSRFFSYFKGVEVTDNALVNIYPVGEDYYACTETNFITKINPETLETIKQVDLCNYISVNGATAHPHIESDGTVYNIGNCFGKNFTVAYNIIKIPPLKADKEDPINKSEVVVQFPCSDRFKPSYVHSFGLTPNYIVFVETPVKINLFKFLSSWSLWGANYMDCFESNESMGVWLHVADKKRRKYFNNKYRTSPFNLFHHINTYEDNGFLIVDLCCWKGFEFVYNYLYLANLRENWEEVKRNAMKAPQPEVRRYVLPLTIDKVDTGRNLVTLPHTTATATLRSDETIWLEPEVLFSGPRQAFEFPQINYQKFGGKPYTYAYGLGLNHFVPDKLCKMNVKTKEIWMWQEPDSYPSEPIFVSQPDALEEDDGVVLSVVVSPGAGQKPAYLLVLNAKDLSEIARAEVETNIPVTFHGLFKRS

[3] = Drug concentration in C57BL/6J mouse eye assessed as emixustat concentration per eye at 10 mg/kg,ip administrated and measured after 24 hr by HPLC-MS analysis; format: ADME, organism-based; settings: in vivo
[4] = Metabolic stability in mouse liver microsomes assessed as CYP450-mediated metabolism by measuring initial velocity at 25 uM measured upto 60 mins in presence of NADPH by HPLC analysis; format: ADME, Microsome; settings: 1 h
[5] = target: T1, Retinoid isomerohydrolase (Mus musculus); assay: In vivo inhibition of RPE65 in BALB/cJ mouse eye by measuring retinyl ester level per eye at 10 mg/kg,ip administrated and measured after 24 hrs of dark adaptation by HPLC analysis; format: functional, organism-based
[6] = Metabolic stability in mouse liver microsomes assessed as CYP450-mediated metabolism by measuring Km measured upto 60 mins in presence of NADPH by Michaelis-Menten based HPLC analysis; format: ADME, Microsome; settings: 1 h
[7] = Drug concentration in mouse aorta by HPLC analysis; format: ADME, tissue-based; settings: in vitro, read-out: Drug uptake
[8] = Metabolic stability in mouse liver microsomes assessed as CYP450-mediated metabolism by measuring initial velocity at 15 uM measured upto 60 mins in presence of NADPH by HPLC analysis; format: ADME, Microsome; settings: 1 h
[9] = Drug metabolism in mouse aorta assessed as VAP-1 mediated oxidative deaminated product formation by measuring ACU-5201 metabolite concentration by HPLC analysis; format: ADME, tissue-based
[10] = Metabolic stability in mouse liver microsomes assessed as CYP450-mediated metabolism by measuring initial velocity at 200 uM measured upto 60 mins in presence of NADPH by HPLC analysis; format: ADME, Microsome; settings: 1 h
[11] = Intrinsic clearance in mouse liver microsomes measured upto 60 mins in presence of NADPH by HPLC analysis; format: ADME, Microsome; settings: 1 h
[12] = target: T1, Retinoid isomerohydrolase (Mus musculus); assay: In vivo inhibition of RPE65 in BALB/cJ mouse eye by measuring 11-cis-retinal level per eye at 10 mg/kg,ip administrated and measured after 24 hrs of dark adaptation by HPLC analysis; format: functional, organism-based
[13] = Metabolic stability in mouse liver microsomes assessed as CYP450-mediated metabolism by measuring initial velocity at 100 uM measured upto 60 mins in presence of NADPH by HPLC analysis; format: ADME, Microsome; settings: 1 h
[14] = Drug concentration in C57BL/6J mouse serum at 10 mg/kg,ip administrated and measured after 1 hr by HPLC-MS analysis; format: ADME, organism-based; settings: read-out: Ct
[15] = Drug metabolism in mouse aorta assessed as VAP-1 mediated oxidative deaminated product formation by measuring ACU-5201 metabolite concentration and measured after 1 hr by HPLC analysis; format: ADME, tissue-based
[16] = target: T1, Retinoid isomerohydrolase (Mus musculus); assay: In vivo inhibition of RPE65 in BALB/cJ mouse eye by measuring 11-cis-retinal level per eye at 10 mg/kg,ip administrated by HPLC analysis; format: functional, organism-based
[17] = Drug concentration in mouse aorta measured after 4 hr by HPLC analysis; format: ADME, tissue-based; settings: read-out: Drug uptake
[18] = Drug concentration in mouse aorta measured after 1 hr by HPLC analysis; format: ADME, tissue-based; settings: read-out: Drug uptake
[19] = Drug concentration in C57BL/6J mouse serum assessed as emixustat concentration at 10 mg/kg,ip administrated and measured after 1 hr by HPLC-MS analysis; format: ADME, organism-based; settings: in vivo, read-out: Ct
[20] = Drug concentration in C57BL/6J mouse serum assessed as emixustat concentration at 10 mg/kg,ip administrated and measured after 4 hr by HPLC-MS analysis; format: ADME, organism-based; settings: in vivo, read-out: Ct
[21] = target: T1, Retinoid isomerohydrolase (Mus musculus); assay: In vivo inhibition of RPE65 in BALB/cJ mouse eye by measuring retinyl ester level per eye at 10 mg/kg,ip administrated by HPLC analysis; format: functional, organism-based
[22] = target: Retinoid isomerohydrolase (Bos taurus, UniProt Q28175); assay: Inhibition of RPE65 in bovine microsomes assessed as reduction on 11-cis-retinol production incubated for 1 hr by HPLC analysis; parameters: species or system Microsome
[23] = Drug metabolism in mouse aorta assessed as VAP-1 mediated oxidative deaminated product formation by measuring ACU-5201 metabolite concentration and measured after 4 hr by HPLC analysis; format: ADME, tissue-based
[24] = Metabolic stability in mouse liver microsomes assessed as CYP450-mediated metabolism by measuring initial velocity at 50 uM measured upto 60 mins in presence of NADPH by HPLC analysis; format: ADME, Microsome; settings: 1 h
[25] = target: T1, Retinoid isomerohydrolase (Mus musculus); assay: In vivo inhibition of RPE65 in BALB/cJ mouse eye by measuring retinyl ester level per eye at 10 mg/kg,ip administrated and measured after 4 hrs of dark adaptation by HPLC analysis; format: functional, organism-based
[26] = Drug concentration in C57BL/6J mouse eye assessed per eye at 10 mg/kg,ip administrated and measured after 24 hr by HPLC-MS analysis; format: ADME, organism-based; settings: in vivo
[27] = Drug concentration in C57BL/6J mouse eye assessed per eye at 10 mg/kg,ip administrated and measured after 4 hr by HPLC-MS analysis; format: ADME, organism-based; settings: in vivo
[28] = target: Retinoid isomerohydrolase (Bos taurus) (UniProt Q28175); assay: Inhibition of RPE65 in bovine microsomes assessed as reduction on 11-cis-retinol production at 0.5 to 50 uM incubated for 1 hr by HPLC analysis; settings: Microsome, dose 0.5-50 µM
[29] = target: Retinoid isomerohydrolase (Bos taurus) (UniProt Q28175); assay: Inhibition of RPE65 in bovine microsomes assessed as fold decrease in 11-cis-retinol production at 0.02 to 10 uM incubated for 1 hr by HPLC analysis; settings: Microsome, dose 0.02-10 µM
Summary of the method: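 Bovine RPE microsomes in 10 mM BTP pH 7.4 with 1% BSA, 5 mM pyrophosphate and 16.4 µM apo-CRALBP (His-tagged, E. coli-expressed, Ni-purified). Amine in DMF, 0–10 µM final, was preincubated 2 min. All-trans-retinol was added, then 1 h at 37 °C in the dark. Reaction was quenched with methanol and extracted with hexane. 11-cis-retinol was quantified by normal-phase HPLC.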

Retinoid isomerohydrolase (Bos taurus), sequence (Q28175 2-533 limits assumed): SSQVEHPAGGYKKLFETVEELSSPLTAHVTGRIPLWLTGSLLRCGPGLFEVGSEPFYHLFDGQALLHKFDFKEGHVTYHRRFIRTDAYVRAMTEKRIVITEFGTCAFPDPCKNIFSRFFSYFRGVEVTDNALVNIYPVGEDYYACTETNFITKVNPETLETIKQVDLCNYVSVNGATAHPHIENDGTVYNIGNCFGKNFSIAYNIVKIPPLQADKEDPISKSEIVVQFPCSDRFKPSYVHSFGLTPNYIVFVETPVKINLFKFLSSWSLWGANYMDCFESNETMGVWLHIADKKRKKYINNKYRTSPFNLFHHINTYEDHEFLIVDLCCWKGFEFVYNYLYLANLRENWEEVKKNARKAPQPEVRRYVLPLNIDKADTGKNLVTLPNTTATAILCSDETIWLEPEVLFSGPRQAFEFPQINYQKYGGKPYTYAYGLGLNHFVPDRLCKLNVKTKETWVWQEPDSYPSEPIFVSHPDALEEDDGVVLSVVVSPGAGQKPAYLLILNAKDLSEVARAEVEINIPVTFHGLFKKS
Retinoid isomerohydrolase, sequence (Q28175 whole entry): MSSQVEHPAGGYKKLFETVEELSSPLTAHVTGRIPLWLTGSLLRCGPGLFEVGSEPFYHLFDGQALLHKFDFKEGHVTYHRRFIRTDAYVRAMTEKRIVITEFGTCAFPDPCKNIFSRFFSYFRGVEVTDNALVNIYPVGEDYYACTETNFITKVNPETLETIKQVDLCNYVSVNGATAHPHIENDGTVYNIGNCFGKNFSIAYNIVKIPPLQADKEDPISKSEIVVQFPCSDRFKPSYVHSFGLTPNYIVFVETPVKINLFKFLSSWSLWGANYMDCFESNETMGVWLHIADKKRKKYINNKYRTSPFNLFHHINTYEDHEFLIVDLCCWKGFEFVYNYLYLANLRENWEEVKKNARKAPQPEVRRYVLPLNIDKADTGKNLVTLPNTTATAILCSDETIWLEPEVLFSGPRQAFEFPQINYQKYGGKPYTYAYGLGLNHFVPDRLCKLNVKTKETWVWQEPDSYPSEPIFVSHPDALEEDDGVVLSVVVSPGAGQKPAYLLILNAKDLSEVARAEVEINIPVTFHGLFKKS

In the case of `CNCCC(O)c1cccc(OCC2CCCCC2)c1` (configuration not stated), the Vmax [1] is reported as 119.5 pmol/min, the Activity [2] is reported as 22.5 pmol and the Ct [3] is reported as 1.329 pmol. For the same compound, the V0 [4] was 54.17 pmol/min, the Activity [5] was 215 pmol and the Km [6] was 0.039 µM. The concentration [7] was 100 µM, the V0 [8] was 23.38 pmol/min and the Drug metabolism [9] was 0 µM. For the same compound, the V0 [10] was 97.45 pmol/min, the CLH [11] was 30700 µL/min/mg and the Activity [12] was 202 pmol. The V0 [13] was 89.82 pmol/min, the concentration at 1 h [14] was 0.75 µM and the Drug metabolism [15] was 0.48 µM. It also gave an Activity [16] of 13.8 pmol, a concentration at 4 h [17] of 89.1 µM and a concentration at 1 h [18] of 101 µM. For the same compound, the concentration [19] was 0.0523 µM, the concentration [20] was 0.0795 µM and the Activity [21] was 297 pmol. For the same compound, the IC50 ([22]; read-out: IC50) was 290 nM, the Drug metabolism [23] was 3.76 µM and the V0 [24] was 64.21 pmol/min. The Activity [25] was 396 pmol, the Ct [26] was 0 pmol and the Ct [27] was 7.609 pmol.

`NCCC(O)c1ccc(OCC2CCCCC2)cc1` (configuration not stated) showed an IC50 ([22]; read-out: IC50) of 8080 nM.

Compound `CC(CN)Cc1cccc(OCC2CCCCC2)c1` (configuration not stated) has an Activity [2] of 323 pmol, an Activity [5] of 85.6 pmol and an Activity [12] of 254 pmol. For the same compound, the Activity [16] was 17.4 pmol, the Activity [21] was 256 pmol and the IC50 ([22]; read-out: IC50) was 390 nM. For the same compound, the Activity [25] was 112 pmol.

For `NC(CCO)c1cccc(OCC2CCCCC2)c1` (configuration not stated), the inhibition [28] was “inactive” and the IC50 [22] was “Not Active”.

In the case of `CC(CN)Cc1ccc(F)c(OCC2CCCCC2)c1` (configuration not stated), the Activity [2] is reported as 413 pmol, the Activity [5] is reported as 123 pmol and the Activity [12] is reported as 398 pmol. For the same compound, the Activity [16] was 23.5 pmol, the Activity [21] was 260 pmol and the IC50 [22] was “Not Active”. For the same compound, the Activity [25] was 101 pmol.

Compound `CC(CCN)c1cccc(OCC2CCCCC2)c1` (configuration not stated) has an Activity [2] of 94.4 pmol, an Activity [5] of 124 pmol and an Activity [12] of 370 pmol. It also gave an Activity [16] of 25.6 pmol, an Activity [21] of 292 pmol and a fold change (FC) [29] of 4. It also gave an Activity [25] of 436 pmol.

For `NC(CO)Cc1ccc(OCC2CCCCC2)cc1` (configuration not stated), the inhibition [28] was “inactive” and the IC50 [22] was “Not Active”.

For `NC(CO)Cc1cccc(OCC2CCCCC2)c1` (configuration not stated), the inhibition [28] was “inactive” and the IC50 [22] was “Not Active”.

For `NCCCc1cccc(OCC2CCCCC2)c1`, the fold change (FC) [29] was 8.

In the case of `NCCc1cccc(OCC2CCCCC2)c1`, the Activity [2] is reported as 393 pmol, the Activity [5] is reported as 65 pmol and the Activity [12] is reported as 406 pmol. It also gave an Activity [16] of 16 pmol, an Activity [21] of 254 pmol and an Activity [25] of 89.5 pmol.
